Data taken from ChEMBL document CHEMBL1122659, “Synthesis of some phosphonates with antiherpetic activity” (1984).
In brackets after ≈: the same amount, converted by molar mass. Each block holds one compound with its values, some of them ahead of it. Activity calls are given as the source filed them. The calls are words filed in the database; no cut-off is given here.

Assays:
[1] = In vitro ability to inhibit the herpes HSV-2 virus; type: functional, herpes simplex virus; conditions: Oryctolagus cuniculus
Cavia porcellus [2] = species on record: Cavia porcellus; assay: Effect on the development of Herpetic vesicles in Guinea pigs infected intradermally with Herpes virus Hominis, Type 1,AA strain on day 2 at 5 % concentration; type: functional
How it was run: (§1)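 Albino Hartley guinea pigs (350–400 g) were infected intradermally with 0.05 mL undiluted HSV-1 AA strain, delivered by vaccination gun into a 12 mm marked area on an epilated flank. Topical cream treatment followed. Vesicle development was scored daily.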

Cavia porcellus [3] = species on record: Cavia porcellus; assay: Effect on the growth of Herpes simplex Type 1 on the skin of Guinea pigs infected intradermally on day 4 at 5 % concentration; type: functional
How it was run: (§2)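 Guinea pigs (Hartley, 350–400 g) were infected intradermally on an epilated flank with undiluted HSV-1 AA strain and treated with topical cream. Supernatants of lesion skin scrapings were diluted 10⁻¹ to 10⁻⁸ and titered by plaque assay on BSC-1 monolayers in triplicate: 1 h adsorption at 37 °C, agarose overlay, 4 days at 37 °C, formalin fixation, crystal violet staining, plaques counted.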

Cavia porcellus [4] = species on record: Cavia porcellus; assay: Effect on the development of Herpetic vesicles in Guinea pigs infected intradermally with Herpes virus Hominis, Type 1,AA strain on day 4 at 5 % concentration; type: functional; how it was run: as §1
Cavia porcellus [5] = species on record: Cavia porcellus; assay: Effect on the development of Herpetic vesicles in Guinea pigs infected intradermally with Herpes virus Hominis, Type 1,AA strain on day 1 at 5% concentration; type: functional
How it was run: (§3)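 Hartley albino guinea pigs (350–400 g) were infected with undiluted HSV-1 AA strain, 0.05 mL placed in a 12-mm circle on an epilated flank and given intradermally by vaccination gun. Test article was a topical cream, with treatment starting 24 h postinfection. Mean vesicle score was recorded on days 1–5 against placebo and nonmedicated groups.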

Cavia porcellus [6] = species on record: Cavia porcellus; assay: Effect on the growth of Herpes simplex Type 1 on the skin of Guinea pigs infected intradermally on day 1 at 5% concentration; type: functional
How it was run: (§4)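 Guinea pigs were infected intradermally with HSV-1 on an epilated flank and treated topically with cream. Virus in skin-scraping supernatants was titered by plaque assay on BSC-1 monolayers. Dilutions of 10⁻¹ to 10⁻⁸ in Eagle's medium with 2% FCS were plated in triplicate and adsorbed 1 h at 37 °C. An agarose overlay followed, with 4 days' incubation, formalin fixation, crystal violet staining and plaque counting.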

Cavia porcellus [7] = species on record: Cavia porcellus; assay: Effect on the growth of Herpes simplex Type 1 on the skin of Guinea pigs infected intradermally on day 3 at 5 % concentration; type: functional; how it was run: as §2
Cavia porcellus [8] = species on record: Cavia porcellus; assay: Effect on the growth of Herpes simplex Type 1 on the skin of Guinea pigs infected intradermally on day 2 at 5 % concentration; type: functional; how it was run: as §2
Oryctolagus cuniculus = species on record: Oryctolagus cuniculus; assay: In vitro ability to inhibit the herpes HSV-2 virus; Inactive; type: functional, organism-based; conditions: herpes simplex virus
Cavia porcellus [9] = species on record: Cavia porcellus; assay: Effect on the growth of Herpes simplex Type 1 on the skin of Guinea pigs infected intradermally on day 4 at 8 % concentration; type: functional; how it was run: as §4
Cavia porcellus [10] = species on record: Cavia porcellus; assay: Effect on the growth of Herpes simplex Type 1 on the skin of Guinea pigs infected intradermally on day 1 at 8 % concentration; type: functional; how it was run: as §4
Cavia porcellus [11] = species on record: Cavia porcellus; assay: Effect on the growth of Herpes simplex Type 1 on the skin of Guinea pigs infected intradermally on day 2 at 8 % concentration; type: functional; how it was run: as §4
Cavia porcellus [12] = species on record: Cavia porcellus; assay: Effect on the development of Herpetic vesicles in Guinea pigs infected intradermally with Herpes virus Hominis, Type 1,AA strain on day 4 at 8 % concentration; type: functional; how it was run: as §3
Cavia porcellus [13] = species on record: Cavia porcellus; assay: Effect on the growth of Herpes simplex Type 1 on the skin of Guinea pigs infected intradermally on day 3 at 8 % concentration; type: functional; how it was run: as §4
Cavia porcellus [14] = species on record: Cavia porcellus; assay: Effect on the development of Herpetic vesicles in Guinea pigs infected intradermally with Herpes virus Hominis, Type 1,AA strain on day 3 at 8 % concentration; type: functional; how it was run: as §3
Cavia porcellus [15] = species on record: Cavia porcellus; assay: Effect on the development of Herpetic vesicles in Guinea pigs infected intradermally with Herpes virus Hominis, Type 1,AA strain on day 1 at 8 % concentration; type: functional; how it was run: as §3
Cavia porcellus [16] = species on record: Cavia porcellus; assay: Effect on the development of Herpetic vesicles in Guinea pigs infected intradermally with Herpes virus Hominis, Type 1,AA strain on day 2 at 8 % concentration; type: functional; how it was run: as §3

SMILES: CCCOP(=O)(CCCCCCOc1ccc(OC)cc1Cl)OCCC
MIC [1]: 6 µg/mL (≈ 14.7 µM)

SMILES: CCOP(=O)(OCC)C(CCCCCOc1ccc(OC)cc1Cl)C(C)=O (stereo unspecified)
MIC [1]: 6 µg/mL (≈ 14.3 µM)

SMILES: Nc1nc2c(ncn2COCCO)c(=O)[nH]1 [ACYCLOVIR]
Mean vesicle score (Cavia porcellus [2]): 0.83 | Log geometric mean (Cavia porcellus [3]): 2.13 pfu mg-1 | Mean vesicle score (Cavia porcellus [4]): 1 | Mean vesicle score (Cavia porcellus [5]): 0.58 | Log geometric mean (Cavia porcellus [6]): 4.3 pfu mg-1 | Log geometric mean (Cavia porcellus [7]): 3.31 pfu mg-1 | Log geometric mean (Cavia porcellus [8]): 4.09 pfu mg-1

MIC (Oryctolagus cuniculus): inactive
SMILES: CCOP(=O)(CCCCCCOc1ccc(Cl)cc1)OCC

MIC (Oryctolagus cuniculus): inactive
SMILES: COc1ccc(OCCCCCCP(=O)(O)O)c(Cl)c1

SMILES: CCC(=O)C(CCCCCCOc1ccc(OC)cc1Cl)C(=O)CC [ARILDONE]
Log geometric mean (Cavia porcellus [9]): 2.62 pfu mg-1 | Log geometric mean (Cavia porcellus [10]): 4.13 pfu mg-1 | Log geometric mean (Cavia porcellus [11]): 4.07 pfu mg-1 | Mean vesicle score (Cavia porcellus [12]): 0.83 | Log geometric mean (Cavia porcellus [13]): 2.92 ppfu mg-1 | Mean vesicle score (Cavia porcellus [14]): 0.92 | Mean vesicle score (Cavia porcellus [15]): 0.33 | Mean vesicle score (Cavia porcellus [16]): 0.83

SMILES: CCOC(=O)c1ccc(OCCCCCCP(=O)(OCC)OCC)cc1
MIC [1]: 6 µg/mL (≈ 15.5 µM)

SMILES: CCOP(=O)(OCC)C(CCCCCCCCOc1ccc(OC)cc1Cl)C(C)=O (stereo unspecified)
MIC [1]: 6 µg/mL (≈ 13 µM)

SMILES: CCOP(=O)(CCCCCCOc1c(Cl)cccc1Cl)OCC
MIC [1]: 12 µg/mL (≈ 31.3 µM)

MIC (Oryctolagus cuniculus): inactive
SMILES: CCOP(=O)(CCCCCCOc1ccc(Br)cc1)OCC

MIC (Oryctolagus cuniculus): inactive
SMILES: CCOP(=O)(CCCCOc1ccc(OC)cc1Cl)OCC

MIC (Oryctolagus cuniculus): inactive
SMILES: CCOP(=O)(CCCCCCCCOc1ccc(OC)cc1Cl)OCC

MIC (Oryctolagus cuniculus): inactive
SMILES: CCOP(=O)(CCOc1ccc(OC(C)=O)cc1)OCC
